In ChEMBL document CHEMBL4428062, “Human Toll-like Receptor (TLR) 8-Specific Agonistic Activity in Substituted Pyrimidine-2,4-diamines” (J Med Chem, 2016):
pEC50: −log10 of the molar value. Calls of active or inactive are those of the source. The calls are words filed in the database; no cut-off is given here.

Columns and labels:
[1] = target: T1, Toll-like receptor 8 (Homo sapiens) (UniProt Q9NR97); assay: Agonist activity at TLR8 in human PBMC assessed as Th1-biased stimulatory activity measured as IFNgamma release after 16 hrs by immunoassay
T1 sequence (whole entry): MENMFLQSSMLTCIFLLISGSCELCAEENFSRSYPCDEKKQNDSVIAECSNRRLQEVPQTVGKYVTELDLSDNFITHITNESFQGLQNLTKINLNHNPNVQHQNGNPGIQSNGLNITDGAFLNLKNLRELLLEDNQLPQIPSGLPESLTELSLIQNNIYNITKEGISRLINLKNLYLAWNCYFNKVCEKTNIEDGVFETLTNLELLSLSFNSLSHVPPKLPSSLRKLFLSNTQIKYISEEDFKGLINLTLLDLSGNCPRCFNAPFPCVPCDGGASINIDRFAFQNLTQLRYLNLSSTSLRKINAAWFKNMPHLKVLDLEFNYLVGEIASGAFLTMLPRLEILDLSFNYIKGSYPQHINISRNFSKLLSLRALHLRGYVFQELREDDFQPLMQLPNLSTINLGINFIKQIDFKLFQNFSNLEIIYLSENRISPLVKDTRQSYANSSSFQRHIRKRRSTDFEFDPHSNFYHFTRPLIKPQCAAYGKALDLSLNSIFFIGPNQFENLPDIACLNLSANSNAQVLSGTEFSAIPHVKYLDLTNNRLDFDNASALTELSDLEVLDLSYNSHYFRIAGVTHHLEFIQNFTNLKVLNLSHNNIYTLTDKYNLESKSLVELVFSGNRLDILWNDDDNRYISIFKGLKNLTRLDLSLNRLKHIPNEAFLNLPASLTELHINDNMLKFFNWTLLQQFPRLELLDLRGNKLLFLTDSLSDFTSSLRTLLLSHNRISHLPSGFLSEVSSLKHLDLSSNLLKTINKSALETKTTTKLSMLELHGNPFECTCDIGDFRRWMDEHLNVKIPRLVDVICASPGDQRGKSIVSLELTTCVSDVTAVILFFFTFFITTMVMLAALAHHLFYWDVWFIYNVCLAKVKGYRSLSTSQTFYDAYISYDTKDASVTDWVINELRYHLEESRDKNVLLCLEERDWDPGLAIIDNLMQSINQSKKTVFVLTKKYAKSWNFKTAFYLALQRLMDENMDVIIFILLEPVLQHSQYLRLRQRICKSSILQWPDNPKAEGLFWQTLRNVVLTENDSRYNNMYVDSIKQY
How it was run: (§1)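 Freshly isolated human PBMC from venipuncture blood (informed consent), 10^5 cells/well, stimulated 16 h with graded concentrations of compound. Supernatants collected by centrifugation and cytokines quantified in duplicate with a multiplexed cytokine/chemokine magnetic bead array.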

[2] = target: T1, Toll-like receptor 8 (Homo sapiens); assay: Agonist activity at TLR8 in human monocytes assessed as upregulation of CD80 after 16 hrs by flow cytometry; format: cell-based
How it was run: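 Heparin-anticoagulated healthy-donor whole blood added to serial compound dilutions, 37 °C for 16 h, DMSO negative control. Stained with CD14-FITC, CD40-APC, CD80-PE-Cy7 and CD86-V450 (2.5 µg each, 4 °C, dark, 60 min). Erythrocytes lysed, leukocytes fixed, washed, then flow cytometry on 200,000 gated events. Monocytes gated as CD14+, CD80 read as MFI, means of duplicates.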

Toll-like receptor 8 = target: T2, Toll-like receptor 8 (Homo sapiens, UniProt Q9NR97); assay: Agonist activity at TLR8 in human PBMC assessed as increase in TNF-alpha production after 16 hrs by immunoassay; how it was run: as §1
T2 sequence (Q9NR97 whole entry): T1 sequence (whole entry)

Compound	Activity [1]	Activity [2]	pEC50 (Toll-like receptor 8)
CCCCNc1nc(N)nc(-c2ccccc2)c1CCCCN	inactive	–	–
CCCCCn1c(N)nc2c(C)cccc21	–	14 µM	–
CCCCNc1nc(N)nc(C)c1CCCCN	Active	1.5 µM	5.03
CCCCNc1cc(-c2ccccc2)nc(N)n1	inactive	–	–
CCCCNc1nc(N)nc(C)c1I	Active	5 µM	–
